Screens from PubChem.
MEKK2mut PB1 HTS: signal of MEK5 binding to mutant human MEKK2 PB1 domain; bead flow cytometry, Alexa488-MEK5 binding to MEKK2 mutant; percent response, % at 10 µM; 0.35% of 290,000 active; AID 1530; in the data active means percent response above about 24%, passing the limit was not always enough
Apaf1 inhib: inhibitors of human Apaf-1 apoptosome; O14727; reconstituted apoptosome caspase-3 activity, DEVD-Rh110 fluorescence; inhibition, % at 20 µM; 0.71% of 330,000 active; AID 489030; active means inhibition of at least 40% at 20 µM
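Assay system – apoptosome proteins · Medium – Hepes buffer, pH 7.5 · Also added – cytochrome c with DEVD-Rh110 · Timing – 30 min compound preincubation, 50 min activation, room temperature · Detection – Rh110 fluorescence, excitation 480 nm, emission 540 nm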
UCH37 inh: human UCH37 deubiquitinating enzyme inhibition | 0.33% of 330,000 active | inhibition, % (concentration not given with the values) | purified proteasome/UCH37, Ub-AMC cleavage fluorescence;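 active means mean inhibition over replicate wells above about 20%, limit read from the data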
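assay system = human UCH37 enzyme supplied as purified proteasome complex | amount = proteasome at 0.15 nM in the dispensed enzyme solution | schedule = 30 min compound-proteasome preincubation then 25 min substrate reaction, room temperature | measured by = fluorescence, ex 355 nm, em 460 nm | benchmarks = no-proteasome wells (full inhibition) and compound-free wells (no inhibition)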
MEKK2 WT-MEK5: raises or lowers MEK5 binding to wildtype human MEKK2 PB1 domain | Q9Y2U5 | bead flow cytometry, Alexa488-MEK5 binding to MEKK2 WT; actives lie on both sides | binding response (% of control), % at 10 µM | 1.1% of 290,000 active | AID 1531; in the data active means binding response below about 67% or above about 130%
MEKK3 PB1 HTS: modulators (inhibitors or enhancers) of MEK5 binding to human MEKK3 PB1 domain | Q99759 | bead-based flow cytometry, Alexa488-MEK5 binding to MEKK3; actives lie on both sides; 0 = blocked by unlabeled MEK5, 100 = vehicle | binding response (% of control), % at 10 µM | 1.4% of 290,000 active;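 active means binding response more than 3 SD above or below the average of its plate-row segment, actives on both sides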;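 further: Alexa488 bead fluorescence after subtracting the streptavidin-only scavenger bead signal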
Target sequence (Q99759 whole entry, looked up, the tested form may be a part): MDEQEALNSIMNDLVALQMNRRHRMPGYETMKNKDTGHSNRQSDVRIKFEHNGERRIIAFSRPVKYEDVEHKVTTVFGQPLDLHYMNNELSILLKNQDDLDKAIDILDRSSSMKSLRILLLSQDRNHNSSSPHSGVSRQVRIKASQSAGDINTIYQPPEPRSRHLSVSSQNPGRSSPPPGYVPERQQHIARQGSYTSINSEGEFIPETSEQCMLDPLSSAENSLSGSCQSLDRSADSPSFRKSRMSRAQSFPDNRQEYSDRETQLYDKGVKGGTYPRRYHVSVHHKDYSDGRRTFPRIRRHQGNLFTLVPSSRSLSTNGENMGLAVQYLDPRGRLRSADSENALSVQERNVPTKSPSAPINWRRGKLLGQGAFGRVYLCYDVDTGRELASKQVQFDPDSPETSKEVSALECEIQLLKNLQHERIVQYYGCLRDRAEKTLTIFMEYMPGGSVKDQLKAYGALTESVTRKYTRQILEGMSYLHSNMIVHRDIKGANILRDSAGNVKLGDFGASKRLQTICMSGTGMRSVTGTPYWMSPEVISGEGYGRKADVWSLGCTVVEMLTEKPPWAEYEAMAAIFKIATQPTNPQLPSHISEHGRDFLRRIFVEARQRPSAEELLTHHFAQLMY
UBC13 inh: blocks human UBC13 polyubiquitin chain formation; P61088; TR-FRET; inhibition, % at 20 µM; 0.47% of 330,000 active; in the data active means inhibition above about 45%, passing the limit was not always enough
MEKK2wt confirm: raises or lowers MEK5 binding to wildtype human MEKK2, retest; bead flow cytometry, Alexa488-MEK5 binding to MEKK2 WT; actives lie on both sides; AID 1892; 2.4% of 5,900 active; shares compounds with MEKK3 PB1 HTS; binding response (% of control), % at 10 µM; in the data active means binding response below about 16% or above about 210%; inactive means in between
MEKK2mut-MEK5: signal of MEK5 binding to mutant human MEKK2, retest. AID 1893. 2% of 5,900 active. percent response, % at 10 µM. shares compounds with MEKK3 PB1 HTS. bead flow cytometry, Alexa488-MEK5 binding to MEKK2 mutant; in the data active means percent response mostly above about 71%, no sharp cut-off; inactive means mostly below about 38%;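 further: higher means compound restores mutant binding toward wildtype level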
MEKK3-MEK5 inh: MEKK3-MEK5 PB1 inhibition, single concentration confirmation | shares compounds with MEKK3 PB1 HTS | bead flow cytometry, Alexa488-MEK5 binding to MEKK3; stronger effect = lower value | binding response (% of control), % at 10 µM | 1.8% of 5,900 active;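 active means binding response below 72% of control, or above a set upper limit, though filed actives all read lower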
Numbers stand for hits; – = inactive; · = no result given; [ ] = another dose, or the depositor's remark. Only some compounds are listed: those with a hit (about 3% of all), similar ones and a draw of the others.

SMILES	MEKK2mut PB1 HTS	Apaf1 inhib	UCH37 inh	MEKK2 WT-MEK5	MEKK3 PB1 HTS	UBC13 inh	MEKK2wt confirm	MEKK2mut-MEK5	MEKK3-MEK5 inh
O=[N+]([O-])c1cccc(S(=O)(=O)N2CCCC2)c1	90	–	–	·	15[inhibitor]	–	–	–	–
Cc1cccc(N(Cc2ccccc2F)S(C)(=O)=O)c1	–	–	–	–	–	–	·	·	·
Cc1ccccc1CN1CCN(C(=O)c2ccc(S(=O)(=O)NCc3ccco3)cc2)CC1	·	–	·	·	·	–	·	·	·
CCOC(=O)Nc1cc(NC(=O)OCC)ncn1	·	·	–	·	·	·	·	·	·
COc1ccc(/C=C/C(=O)NCCCN2CCCCCC2)cc1	28	–	–	155	–	–	–	–	–
CCN1CCN(CCCNC(=O)c2ccc3c(Cl)c4c(nc3c2)CCCC4)CC1	–	–	–	–	–	–	·	·	·
COc1ccc(CS(=O)(=O)c2nc(C)cc(C)c2S(C)(=O)=O)cc1	–	–	–	–	–	–	·	·	·
C=CCN(C(=O)CSc1nc2c(sc3ccccc32)c(=O)n1CCN(CC)CC)c1ccccc1	65	–	–	192	–	–	–	–	–
CC(=O)Nc1ccccc1C(=O)C(=O)Nc1cccc(C(=O)NCc2ccc(C)cc2)c1	–	–	–	–	134.0	–	–	–	–
CCOC(=O)C1=C(c2ccc(OC)cc2)OC(N)=C(C#N)C1c1cccnc1 (centres undefined)	–	–	–	–	–	–	·	·	·
COc1cccc(C(C)NC(=O)Nc2ccccc2Cl)c1 (centres undefined)	–	–	–	–	–	–	·	·	·
Cc1nn(CCOc2ccccc2)c(=O)n1-c1ccc(Cl)cc1	–	–	–	–	141.0	–	–	–	–
COCCCNC(=O)CNC(=S)N(Cc1ccccc1F)C1CCCCC1	–	–	–	–	–	–	·	·	·
CCn1ncc(C2=NOC(C(=O)Nc3ccc4c(c3)OCO4)C2)c1C (centres undefined)	–	–	–	1.0[inhibitor]	2.0[inhibitor]	–	–	–	–
Brc1cc2c(cc1C1Nc3ccccc3C3C=CCC31)OCO2 (centres undefined)	–	–	–	–	67[inhibitor]	–	–	–	–
Cc1[nH]c2ccccc2c1CN1CCN(c2ccccn2)CC1	–	–	–	–	–	–	·	·	·
CC1CC(C(F)(F)C(F)(F)F)n2nc(C(=O)O)cc2N1 (centres undefined)	·	–	–	·	·	–	·	·	·
O=C(COc1ccc2c(c1)CCC2)N1CCN(c2ccccc2F)CC1	–	–	–	–	142	–	–	–	–
O=C(NCCSc1ccccc1)c1ccccc1Cl	–	–	–	–	156	–	–	–	–
c1csc(-c2nc(NCC3CCCO3)c3ccccc3n2)c1 (centres undefined)	–	–	–	–	–	–	·	·	·
COc1ccc(NC(=O)Nc2nnc(-c3ccccc3SCc3ccccc3)s2)cc1	–	–	–	–	122	–	–	–	–
COc1ccc(-[n+]2c(C)cc(/C=C3\Sc4ccccc4N3C)cc2C)cc1	–	–	23.7	29.0[inhibitor]	71.0[inhibitor]	–	–	–	–
CS(=O)(=O)N(CC(=O)N1CCCCC1)c1ccc(Cl)c(C(F)(F)F)c1	–	–	–	71[inhibitor]	–	–	–	–	–
CCc1ccc(C2=NN(S(C)(=O)=O)C(c3cccs3)C2)cc1 (centres undefined)	·	–	–	·	12[inhibitor]	–	–	–	–
Cc1ccc(N(C)C(=O)c2cc(S(=O)(=O)N3CCCCC3)c[nH]2)cc1	–	–	–	–	–	–	·	·	·
SMILES	MEKK2mut PB1 HTS	Apaf1 inhib	UCH37 inh	MEKK2 WT-MEK5	MEKK3 PB1 HTS	UBC13 inh	MEKK2wt confirm	MEKK2mut-MEK5	MEKK3-MEK5 inh
O=C(NC(NC(=S)Nc1ccc(Cl)cc1Cl)C(Cl)(Cl)Cl)c1cccc([N+](=O)[O-])c1 (centres undefined)	–	–	–	145	141	–	–	–	–
Cc1ccc(C(=O)c2coc3c2C(=O)C(=O)c2ccccc2-3)cc1	–	–	–	–	–	–	·	·	·
O=C(NCCc1ccccn1)c1ccc(S(=O)(=O)N2CCCCCC2)cc1	–	–	–	–	–	–	·	·	·
O=C(CCC(=O)N(CC(=O)NC1CCCC1)C1CCCC1)Nc1ccccn1	–	–	–	–	–	–	·	·	·
CN(c1ccccc1)c1nc(N2CCCC2)nc(-n2ccnc2)n1	–	–	–	134	–	–	–	–	–
Cc1ccc(C(C)n2cc(C(=O)NCc3ccncc3)nn2)cc1 (centres undefined)	–	–	–	0.0[inhibitor]	1.0[inhibitor]	–	–	–	–
CCC(C)NC(=O)CCC(=O)Nc1ccc2nc(N3CC(C)CC(C)C3)cc(C)c2c1 (centres undefined)	90	–	–	9.0	–	–	–	–	–
COc1ccccc1CCNC(C)CCc1ccc(O)cc1 (centres undefined)	–	–	–	–	–	–	·	·	·
CCC(=NCCc1ccc(OC)c(OC)c1)c1ccccc1O	–	–	–	–	–	–	·	·	·
CSc1nc(-c2ccccc2)nn1C(=O)c1ccco1	–	–	–	1.0[inhibitor]	1.0[inhibitor]	–	–	–	–
O=C(COC(=O)CCC(NC(=O)OCc1ccccc1)C(=O)OCC(=O)Nc1ccccc1)Nc1ccccc1 (centres undefined)	–	–	–	–	152	–	–	–	–
CN(C)CCCN(C(=O)CCc1ccccc1)c1nc2ccc(Br)cc2s1	–	–	–	233.0	–	–	–	–	–
COc1cccc(-c2c(C(=O)NN=C(C)c3cccnc3)nnn2-c2nonc2N)c1	·	·	–	·	·	·	·	·	·
O=C(COc1ccc(Br)cc1)Nc1cc(S(=O)(=O)N2CCCCC2)ccc1N1CCCCC1	–	–	–	–	139	–	–	–	–
COc1ccc(NC(=O)c2cccc(Oc3ccc([N+](=O)[O-])cc3Cl)c2)cc1	–	–	–	–	–	–	·	·	·
CN(C)CCCN(C(=O)c1ccco1)c1nc2ccc(Br)cc2s1	–	–	–	–	–	–	·	·	·
Cc1cccc(N2C(=O)c3ccc(C(=O)Nc4ccccn4)cc3C2=O)c1	–	–	–	–	–	–	·	·	·
